Source: PubChem BioAssay (several laboratories)
Efflux pump inh – inhibitors of Candida antifungal efflux pumps expressed in yeast | S. cerevisiae Candida pump triplex, Nile Red efflux | inhibition, % at 10 µM | 330,000 compounds, 0.44% hits;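 active means plate passing quality check with inhibition over a set limit, or well fluorescence over plate mean plus 4 SD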;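 further: Nile Red retained in pooled yeast measured as flow cytometry median fluorescence; higher means more Nile Red kept so more efflux inhibition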
GalR3 antag – antagonists of human GalR3; 360,000 compounds, 0.44% hits; inhibition, % at 3 µM; O60755; HEK293 GalR3-CNG cAMP membrane potential fluorescence; galR3 body fused to GalR1 C-terminus; AID 651719;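 active means inhibition above the screen-wide average plus 3 SD, cut at about 13% in these data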;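 further: forskolin and galanin both at EC90 stimulate the cells; cAMP rise reported by CNG channel membrane potential dye signal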
Target sequence (O60755 1-299 limits assumed): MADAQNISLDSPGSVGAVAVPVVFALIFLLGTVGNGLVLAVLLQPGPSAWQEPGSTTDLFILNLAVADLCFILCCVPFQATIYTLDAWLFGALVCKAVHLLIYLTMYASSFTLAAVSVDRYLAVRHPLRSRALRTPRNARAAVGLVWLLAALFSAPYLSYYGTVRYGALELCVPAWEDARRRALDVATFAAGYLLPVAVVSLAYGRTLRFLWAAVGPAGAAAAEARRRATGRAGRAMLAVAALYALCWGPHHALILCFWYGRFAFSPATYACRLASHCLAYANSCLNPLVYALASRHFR
MC4R ag barr – human MC4R agonism via beta-arrestin; activation, % at 8.9 µM; AID 540308; P32245; 360,000 compounds, 0.98% hits; U2OS MC4R beta-arrestin complementation, luminescence; percent of melanotan II response, DMSO zero;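 active means activation above a per-plate cutoff, the mean activation of sample wells on that plate plus 3 SD, cut at about 8% in these data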
Target sequence (P32245 whole entry, looked up): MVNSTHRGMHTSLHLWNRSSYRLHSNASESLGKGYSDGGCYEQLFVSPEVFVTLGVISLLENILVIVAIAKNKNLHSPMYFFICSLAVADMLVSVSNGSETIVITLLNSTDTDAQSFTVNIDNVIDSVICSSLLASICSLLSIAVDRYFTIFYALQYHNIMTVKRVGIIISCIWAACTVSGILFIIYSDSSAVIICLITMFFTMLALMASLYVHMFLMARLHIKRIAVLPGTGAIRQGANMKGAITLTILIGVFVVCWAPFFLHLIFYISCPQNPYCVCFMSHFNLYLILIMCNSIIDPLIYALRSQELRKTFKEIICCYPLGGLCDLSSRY
Calb FLC – affects C. albicans growth with fluconazole | C. albicans CaCi-2 (fluconazole-resistant clinical isolate) + fluconazole, Alamar Blue growth, 48 h | growth inhibition, % (no concentration beside the values) | 300,000 compounds, 0.57% hits | AID 1979;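 active means growth inhibition above about 58% in most replicates, limit read from the data, passing the limit was not always enough; inconclusive means exactly half the replicates above a set limit; inactive means most replicates below a set limit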;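 further: all wells also contain fluconazole at 8 µg/ml as a sub-toxic cotreatment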
MC4R antag cAMP – human MC4R antagonism in cAMP assay; inhibition, % at 6.5 µM; AID 540295; P32245; MC4R-expressing cells, MTII-stimulated cAMP, LANCE TR-FRET; 360,000 compounds, 0.48% hits;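 active means inhibition above its plate's cutoff, the mean of tested wells on that plate plus 3 SD, cut at about 29% in these data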
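Material: human MC4R-expressing U2OS cells. Probe or stimulus: Melanotan II challenge. Dosing: 6.5 µM single dose. Times: 30-min compound, 1-h challenge, 1-h detection, room temperature. Technique: TR-FRET with Eu-cAMP and labeled anti-cAMP, 671 nm. Replication: singlicate.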
H9c2 TAG inh – inhibitors of triacylglycerol accumulation. H9c2 cells, Nile Red lipid (TAG) fluorescence; cells loaded with 200 µM oleic acid. inhibition, % at 12.5 µM. 230,000 compounds, 0.66% hits;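 active means pattern-corrected inhibition of lipid staining of at least 50% with the nuclear-stain viability signal not falling by more than 50%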
TAG conf – confirmation of triacylglycerol accumulation inhibitors; shares compounds with H9c2 TAG inh; H9c2 lipid accumulation, Nile Red fluorescence; cells loaded with 200 µM oleic acid; inhibition, % at 12.5 µM; 990 compounds, 71% hits; AID 651629;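 active means mean inhibition across replicates of 40% or more; inactive means mean inhibition below 40%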
Of the large screens only hits and unclear results are named; the others gave an inactive call (follow-up assays come after a bar, where shown). A selection: hits, their analogues and other compounds. The true share with any hit is near 2.9%.

NC(N)=Nc1ccc(C=C2C=Cc3ccccc32)cc1	H9c2 TAG inh 60 (no result: Efflux pump inh, Calb FLC) | TAG conf 61
OC[C@@H]1CN(Cc2ccc(F)cc2)C[C@H](n2cnc3c(N4CCOCC4)ncnc32)O1	none (no result: Efflux pump inh, Calb FLC)
CCCNC(=O)C[C@@H]1C[C@@H]2c3cc(NS(=O)(=O)c4ccc(OC)cc4)ccc3O[C@@H]2[C@@H](CO)O1	none (no result: Efflux pump inh, Calb FLC)
COc1ccc([C@H]2C[C@H](O)[C@@H](n3cc(-c4ccc(F)cc4)nn3)CN2Cc2cccs2)cc1	H9c2 TAG inh 59 (no result: Efflux pump inh, Calb FLC) | TAG conf 52
CC[C@H](NC(=O)[C@H]1O[C@@H](n2cnc3c(=O)[nH]c(N)nc32)[C@H](O)[C@@H]1O)c1ccccc1	none (no result: Efflux pump inh, MC4R ag barr, Calb FLC, MC4R antag cAMP, H9c2 TAG inh)
Nc1[nH]c(C(=O)c2ccccc2)c(-c2ccccc2C(F)(F)F)c1C(=O)c1cccs1	none (no result: Efflux pump inh, MC4R ag barr, Calb FLC, MC4R antag cAMP, H9c2 TAG inh)
O=C(c1cccc(S(=O)(=O)Nc2ccccc2Cl)c1)N1CCC1	none
CCCCOc1ccccc1C1CC(=O)NC2=C1C(=O)CCC2 (stereo not given)	H9c2 TAG inh 71 | TAG conf 66
CSc1ccc(S(=O)(=O)NCC(=O)OCCOc2ccccc2)cc1[N+](=O)[O-]	none (no result: Calb FLC)
CCNC(=O)N1CCN(c2ccc(N3CCN(C(=O)NCC)[C@H](C)C3)c(C)c2)[C@@H](C)C1	none (no result: Efflux pump inh, MC4R ag barr, Calb FLC, MC4R antag cAMP, H9c2 TAG inh)
CC1(C)Cc2cccc(OCC(=O)Nc3ccc(OCC(N)=O)cc3)c2O1	H9c2 TAG inh 66.4 | TAG conf inactive
O=C(Nc1ccc(-c2csc(Nc3cccc(C(F)(F)F)c3)n2)cc1)c1cc([N+](=O)[O-])cc(C(F)(F)F)c1	H9c2 TAG inh 71 | TAG conf 68
O=C1NC(Cc2ccc(O)cc2)c2nc3ccc(Cl)cc3c(=O)n2-c2cc3ccccc3cc21 (stereo not given)	H9c2 TAG inh 64 (no result: Efflux pump inh, Calb FLC) | TAG conf 60
Cc1cc(C)nc(/N=C(\N)Nc2ccc(S(=O)(=O)O)cc2)n1	none (no result: Efflux pump inh, H9c2 TAG inh)
CCOc1ccc(CCNC(=O)CN2CCN(Cc3ccccc3C)C2=O)cc1OCC	H9c2 TAG inh 59.5 | TAG conf 53.9
Cc1cccc(Nc2nc(NCc3ccco3)nc(N3CCOCC3)n2)c1	H9c2 TAG inh 86.4 | TAG conf 82.7
CCOc1ccccc1NC(=O)C1CCN(C(=O)NCc2ccccc2)CC1	Calb FLC inconclusive, H9c2 TAG inh 63 | TAG conf 47
COc1ccc(N2N=NN(C(C)C)C2=C(Cl)c2nnnn2-c2ccc(OC)cc2)cc1	none (no result: Efflux pump inh, Calb FLC)
COc1cccc(-c2nc(-c3ccc(NC(=O)Cc4ccccc4OC)cc3)no2)c1	H9c2 TAG inh 51 (no result: Efflux pump inh, GalR3 antag, Calb FLC) | TAG conf 55
CN1C(=CC=C2C=C(I)C(=O)C(I)=C2)C(C)(C)c2ccccc21	none (no result: Efflux pump inh, Calb FLC)
Cn1nc([N+](=O)[O-])nc1S(C)(=O)=O	none (no result: Efflux pump inh)
Nc1[nH]c(C(=O)c2ccccc2)c(-c2ccc3ccccc3c2)c1C(=O)NCc1cccc2ccccc12	none (no result: Efflux pump inh, MC4R ag barr, Calb FLC, MC4R antag cAMP, H9c2 TAG inh)
COc1ccc(NC(=O)c2c(NC(=O)CNCc3ccco3)sc3c2CCC3)c(OC)c1	none
CCCCOc1ccccc1NC(=O)Cn1c(-c2nonc2N)nc2ccccc21	H9c2 TAG inh 72.8 | TAG conf 64.0
COC(=O)N1C[C@H](Oc2cccc3ccccc23)[C@H]2C[C@@H]1c1ccccc1O2	none (no result: Efflux pump inh, MC4R ag barr, Calb FLC, MC4R antag cAMP, H9c2 TAG inh)
CCCc1c(-c2ccc(F)cc2F)ncn1Cc1ccccc1OC	none (no result: Efflux pump inh, MC4R ag barr, Calb FLC, MC4R antag cAMP, H9c2 TAG inh)
CCOc1ccccc1NC(=O)CCC(=O)Nc1ccccc1OCC	H9c2 TAG inh 59 | TAG conf 49
COc1ccc2c(c1)[nH]c1c(=O)n(/N=C/C3C(C)C=C(C)CC3C)c(=O)[nH]c12 (stereo not given)	H9c2 TAG inh 85 | TAG conf inactive
CSc1ncc(C(=O)O)c(C)n1	none
O=S(Cc1ccc(Cl)cc1)c1ccccc1 (stereo not given)	none (no result: Efflux pump inh, Calb FLC)
Cc1cc(N2CCOCC2)nc2ccc(NC(=O)C3CCC(C)CC3)cc12 (stereo not given)	H9c2 TAG inh 54 | TAG conf inactive
COc1ccc(CN2c3ccccc3C(=O)CS2(=O)=O)cc1OC	none (no result: Efflux pump inh, MC4R ag barr, Calb FLC, MC4R antag cAMP, H9c2 TAG inh)
O=C(N/N=C/c1ccc2c(c1)OCO2)c1sc2cc(Cl)ccc2c1Cl	none (no result: H9c2 TAG inh)
Cc1ccc(C(=O)CC2(O)C(=O)N(CCc3ccccc3)c3ccc(Br)cc32)o1 (stereo not given)	H9c2 TAG inh 51 | TAG conf inactive
COCCNC(=O)c1cc2c(-c3ccc(Cl)cc3)nn(C)c2s1	H9c2 TAG inh 52 | TAG conf 45
Cc1noc(C)c1C(=O)N1CCC1(C)C(=O)NS(=O)(=O)c1ccccc1C(F)(F)F (stereo not given)	none (no result: Efflux pump inh, Calb FLC)
Cc1ccc(-c2ccc(=O)n(CC(=O)N3CCN(c4cccc(C)c4)C(C)C3)n2)cc1 (stereo not given)	none (no result: H9c2 TAG inh)
CC(C)=CCC/C(C)=C/C=N/NC(=O)c1cccc([N+](=O)[O-])c1	none (no result: H9c2 TAG inh)
Cc1ccc2c(=O)n3c(nc2c1)C(Cc1ccc(O)cc1)NC(=O)c1cc2ccccc2cc1-3 (stereo not given)	H9c2 TAG inh 53 (no result: Efflux pump inh, Calb FLC) | TAG conf 67
CC(C)c1ccc(C2C3=C(COC3=O)Nc3cc4c(cc32)OCO4)cc1 (stereo not given)	H9c2 TAG inh 54 | TAG conf inactive
C[C@]12Cc3ccccc3C1CC1=N[C@@H](C3CCCCC3)O[C@@]13C[C@@H]2C(=O)N3C1CCN(Cc2ccccc2)CC1 (stereo not given in full)	none (no result: Efflux pump inh, MC4R ag barr, Calb FLC, MC4R antag cAMP, H9c2 TAG inh)
CCOc1ccc(S(=O)(=O)NCc2ccccn2)cc1NC(=O)c1ccccc1	H9c2 TAG inh 58 | TAG conf 78
COC(=O)c1ccc(C(=O)OC)c(NC(=O)CN2CCN(c3ccc(OC)cc3)CC2)c1	H9c2 TAG inh 56 | TAG conf inactive
Cc1cc(NC(=O)COC(=O)[C@H](Cc2ccccc2)NC(=O)c2ccco2)no1	none (no result: Efflux pump inh, Calb FLC)
O[C@@H]1CN(CC2CCCCC2)[C@@H](c2ccccc2)C[C@H]1n1cc(-c2ccc(F)cc2)nn1	none (no result: Efflux pump inh, Calb FLC)
CCOc1ccc(CCNC(=O)Cn2c(-c3nonc3N)nc3ccccc32)cc1OCC	H9c2 TAG inh 56.6 (no result: Calb FLC) | TAG conf inactive
CCCCn1nnnc1C(c1cc2ccccc2o1)N1CCN(C(=O)OC(C)(C)C)CC1 (stereo not given)	none (no result: Efflux pump inh, MC4R ag barr, Calb FLC, MC4R antag cAMP, H9c2 TAG inh)
c1ccc(COc2ncnc3c2ncn3CCCNC2CCN(Cc3ccccc3)CC2)cc1	H9c2 TAG inh 63 (no result: Efflux pump inh, Calb FLC) | TAG conf inactive
CCOC(=O)c1c(C)[nH]c(-c2csc(N)n2)c1C	H9c2 TAG inh 63.8 (no result: Efflux pump inh, Calb FLC) | TAG conf inactive
Cc1cccc(N2CCN(C(=O)CCCn3c(=S)[nH]c4cc5c(cc4c3=O)OCO5)CC2)c1C	H9c2 TAG inh 54 | TAG conf inactive
CC(=O)c1ccc(N/C=C\C(=O)c2ccc(C)cc2)cc1	none
Cc1c(C(=O)N2CC3(CC(c4cccc(NC(=O)CC(c5ccccc5)c5ccccc5)c4)=NO3)C[C@@H]2C(N)=O)cc([N+](=O)[O-])cc1[N+](=O)[O-] (stereo not given in full)	H9c2 TAG inh 54 | TAG conf 43
